Experimental data: ChEMBL document CHEMBL2021769, “Isolation, structure elucidation, and biological evaluation of 16,23-epoxycucurbitacin constituents from Eleaocarpus chinensis” (J Nat Prod, 2012)
Active and inactive are the calls of the source. The calls are words filed in the database; no cut-off is given here.

Columns and labels:
HT-29 [1] = assay: Cytotoxicity against human HT-29 cells after 3 days by sulforhodamine B assay; assay type: functional, cell-based; settings: HT-29, 72 h
HT-29 [2] = assay: Cytotoxicity against human HT-29 cells after 3 days by mitochondrial transmembrane potential assay; assay type: functional, cell-based; settings: HT-29, 72 h
MCF7 = assay: Antitumor activity against human MCF7 cells xenografted in immunodeficient NCr nu/nu mouse assessed as inhibition of tumor growth at 0.5 to 10 mg/kg, ip dosed as four daily injections on day 3,4,5 and 6 followed by fiber retrieval on day 7 by in-vivo hollow fiber assay; assay type: functional, organism-based
Outline: (§1)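 Murine hollow fiber model, ip route; fibers loaded per fiber with HT29 1 × 10⁶, MCF-7 5 × 10⁶, or MDA-MB-435 1 × 10⁶ cells. Dosing 0.5 to 10 mg/kg per day for four days in 5% EtOH/5% Tween 80 in physiologic saline; paclitaxel positive control at 2.0 mg/kg per day for four days. Proliferation inhibition assessed in each cell type.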

MDA-MB-435 = assay: Antitumor activity against human MDA-MB-435 cells xenografted in immunodeficient NCr nu/nu mouse assessed as inhibition of tumor growth at 0.5 to 10 mg/kg, ip dosed as four daily injections on day 3,4,5 and 6 followed by fiber retrieval on day 7 by in-vivo hollow fiber assay; assay type: functional, organism-based; outline: as §1
HT-29 [3] = assay: Antitumor activity against human HT-29 cells xenografted in immunodeficient NCr nu/nu mouse assessed as inhibition of tumor growth at 0.5 to 10 mg/kg, ip dosed as four daily injections on day 3,4,5 and 6 followed by fiber retrieval on day 7 by in-vivo hollow fiber assay; assay type: functional, organism-based; outline: as §1

Compound | IC50 (HT-29 [1]) [nM] | IC50 (HT-29 [2]) [nM] | also measured
CC(C)=C[C@@H]1O[C@@H]2C[C@@]3(C)[C@@H]4CC=C5[C@@H](CC[C@H](O)C5(C)C)[C@]4(C)C(=O)C[C@]3(C)[C@H]2[C@@](C)(O)[C@@H]1O [ELAEOCARPUCIN G] | 2900 | – | –
CC(C)(O)C[C@H]1C[C@](C)(O)[C@H]2[C@@H](C[C@@]3(C)[C@@H]4CC=C5[C@@H](CC[C@H](O)C5(C)C)[C@]4(C)C(=O)C[C@]23C)O1 [ELAEOCARPUCIN F] | > 10000 | > 20000 | –
CC(=O)OC(C)(C)/C=C/C(=O)[C@](C)(O)[C@H]1[C@H](O)C[C@@]2(C)[C@@H]3CC=C4[C@@H](C[C@H](O)[C@@H](O)C4(C)C)[C@]3(C)C(=O)C[C@]12C | 540 | – | –
CC(=O)O[C@H]1C(=O)[C@@]2(C)[C@H]([C@H](OC(=O)c3ccccc3)[C@]3(O)C[C@H](OC(=O)[C@H](O)[C@@H](NC(=O)c4ccccc4)c4ccccc4)C(C)=C1C3(C)C)[C@]1(OC(C)=O)CO[C@@H]1C[C@@H]2O [PACLITAXEL] | 6 | – | –
C/C(C=O)=C\[C@H]1C[C@](C)(O)[C@H]2[C@@H](C[C@@]3(C)[C@@H]4CC=C5[C@@H](CC[C@H](O)C5(C)C)[C@]4(C)C(=O)C[C@]23C)O1 [ELAEOCARPUCIN E] | > 10000 | – | –
CC(C)(O)/C=C/C(=O)[C@](C)(O)[C@H]1[C@H](O)C[C@@]2(C)[C@@H]3CC=C4[C@@H](CC(=O)[C@H](O)C4(C)C)[C@]3(C)C(=O)C[C@]12C | 39 | > 20000 | –
C=C(C)[C@@H](O)[C@H]1C[C@](C)(O)[C@H]2[C@@H](C[C@@]3(C)[C@@H]4CC=C5[C@@H](CC[C@H](O)C5(C)C)[C@]4(C)C(=O)C[C@]23C)O1 [ELAEOCARPUCIN B] | > 10000 | > 20000 | –
C=C(C)C(=O)[C@H]1C[C@](C)(O)[C@H]2[C@@H](C[C@@]3(C)[C@@H]4CC=C5[C@@H](CC[C@H](O)C5(C)C)[C@]4(C)C(=O)C[C@]23C)O1 [ELAEOCARPUCIN D] | 5600 | – | –
C=C(C)[C@H](O)[C@H]1C[C@](C)(O)[C@H]2[C@@H](C[C@@]3(C)[C@@H]4CC=C5[C@@H](CC[C@H](O)C5(C)C)[C@]4(C)C(=O)C[C@]23C)O1 [ELAEOCARPUCIN A] | > 10000 | > 20000 | –
CC(C)=C[C@H]1C[C@](C)(O)[C@H]2[C@@H](C[C@@]3(C)[C@@H]4C(=O)C=C5[C@@H](CC[C@H](O)C5(C)C)[C@]4(C)C(=O)C[C@]23C)O1 [ELAEOCARPUCIN H] | 2700 | – | –
CC(C)(O)/C=C/C(=O)[C@](C)(O)[C@H]1[C@H](O)C[C@@]2(C)[C@@H]3CC=C4[C@@H](C=C(O)C(=O)C4(C)C)[C@]3(C)C(=O)C[C@]12C [CUCURBITACIN I] | 190 | – | –
CC(C)(O)/C=C/C(=O)[C@](C)(O)[C@H]1[C@H](O)C[C@@]2(C)[C@@H]3CC=C4[C@@H](C[C@H](O)C(=O)C4(C)C)[C@]3(C)C(=O)C[C@]12C [CUCURBITACIN D] | 120 | > 20000 | –
CC(C)=C[C@H]1C[C@](C)(O)[C@H]2[C@@H](C[C@@]3(C)[C@@H]4CC=C5[C@@H](CC[C@H](O)C5(C)C)[C@]4(C)C(=O)C[C@]23C)O1 | > 10000 | > 20000 | –
C/C(=C\[C@H]1C[C@](C)(O)[C@H]2[C@@H](C[C@@]3(C)[C@@H]4CC=C5[C@@H](CC[C@H](O)C5(C)C)[C@]4(C)C(=O)C[C@]23C)O1)CO [ELAEOCARPUCIN C] | 410 | > 20000 | inhibition (MCF7): inactive; inhibition (MDA-MB-435): inactive; inhibition (HT-29 [3]): inactive
